MrgX1 ag = human MrgX1 receptor agonism, primary screen | Q96LB2 | MrgX1-HEK293 cells, Fluo-4 calcium fluorescence, agonist mode; active compounds read high | B-score at 10 µM | 0.44% of 310,000 active | AID 588627;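 active means calcium response B-score plate-corrected fluorescence ratio at least 3 library SD, with starting fluorescence B-score inside 5 SD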
Target sequence (Q96LB2 whole entry, looked up): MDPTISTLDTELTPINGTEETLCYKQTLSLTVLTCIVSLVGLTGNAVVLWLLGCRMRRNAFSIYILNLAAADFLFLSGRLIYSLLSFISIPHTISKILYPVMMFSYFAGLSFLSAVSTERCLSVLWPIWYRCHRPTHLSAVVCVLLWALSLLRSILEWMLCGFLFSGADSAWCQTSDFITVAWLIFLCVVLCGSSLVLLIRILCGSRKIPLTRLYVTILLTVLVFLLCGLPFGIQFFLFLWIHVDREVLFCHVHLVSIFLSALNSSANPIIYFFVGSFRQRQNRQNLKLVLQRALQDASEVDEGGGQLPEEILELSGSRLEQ
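Test system: HEK293 cells stably expressing human MrgX1 receptor; Input: fifteen thousand cells per well; Dosing: compound delivered in addition one of three; Schedule: overnight seeding, then 1 h dark dye loading; Technique: Fluo-4 NW calcium fluorescence; Measure: B-scored fluorescence response ratio; Controls: positive and negative controls per plate.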
KCC2 mod = KCC2 (human) Cl- transport modulation; KCC2 cells, thallium flux FluoZin-2 fluorescence; B-score of Tl+ flux slope (higher = more flux/activation; lower = inhibition) at 10 µM; Q9H2X9; 2.2% of 190,000 active;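 active means thallium flux slope and its plate-corrected score both differing from the plate sample mean at a set confidence after two filtering rounds, in either direction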;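 further: slope of fluorescence scaled to starting intensity during 10 to 20 s after thallium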
RGS4 inh = human RGS4 inhibition; P49798; HEK293 M3R/RGS4 inducible, Fluo-4 calcium flux; active compounds read high; triggered by carbachol at its EC20; B-score at 10 µM; 0.45% of 310,000 active;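 active means B-score, a plate-corrected calcium signal, over three deviations above library mean, with baseline fluorescence within five deviations of library mean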;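 further: RGS4 expression induced by doxycycline in cells with stable M3 receptor; B-score is computed from the integrated fluorescence ratio over baseline after carbachol; higher B-score means a larger calcium signal and so more RGS4 inhibition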
Target sequence (P49798 whole entry, looked up): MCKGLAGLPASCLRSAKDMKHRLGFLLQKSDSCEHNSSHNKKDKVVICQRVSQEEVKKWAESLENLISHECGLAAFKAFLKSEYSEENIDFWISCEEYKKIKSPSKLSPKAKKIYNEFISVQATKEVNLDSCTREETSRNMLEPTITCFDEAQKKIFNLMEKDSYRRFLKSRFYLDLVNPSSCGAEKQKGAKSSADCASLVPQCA
RGS4 pot = RGS4 potentiation or activation. HEK293 M3R/inducible RGS4, carbachol calcium flux Fluo4; active compounds read low. B-score at 10 µM. 0.92% of 310,000 active. AID 463111;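 active means B-score of the integrated calcium signal more than 4 SD below the library mean, with starting fluorescence not abnormally high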;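 further: negative B-score means reduced calcium response which marks RGS4 activation or potentiation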
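Reagent: ECmax carbachol challenge; Test system: M3R-expressing HEK293 line, RGS4 induced by doxycycline; Schedule: overnight RGS4 induction, 30 min dye load 37 °C, 20 min compound RT; Detection: calcium dye Fluo4 fluorescence; Read-out: Agonist-evoked peak-minus-minimum fluorescence over baseline, integrated ratio, B score.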
MrgX1 antag = antagonists of human MrgX1 receptor; MRGX1-HEK293 calcium flux, Fluo-4, BAM8-22 antagonism; active compounds read low; 1.3% of 310,000 active; Q96LB2; B-score at 10 µM;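 active means calcium-response B-score plate-corrected more than 3 library SD below zero, starting fluorescence within 5 deviations, no agonist response on first addition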;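 further: peak minus trough fluorescence over baseline after final BAM8-22 challenge near maximal dose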
MrgX1 PAM = human MrgX1 positive allosteric modulation, primary screen; Q96LB2; MrgX1-HEK293, Fluo-4 calcium flux, FDSS; active compounds read high; B-score at 10 µM; 0.63% of 310,000 active;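 active means plate-corrected calcium response at least 3 library SD above typical, normal starting fluorescence, not activating the receptor alone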;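 further: compound read alongside a low EC10 to EC30 dose of BAM8-22 agonist; peak minus trough fluorescence over baseline measured at the second addition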
RGS4 activ val = RGS4 activation, validation assay; 89% of 1,100 active; shares compounds with RGS4 pot; inhibition, % at 10 µM; HEK293 M3R/RGS4 inducible, carbachol calcium flux Fluo4;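 active means inhibition above 3 SD of the buffer control wells, cut at about 41% in these data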;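 further: signal is the integrated peak-minus-minimum Fluo4 fluorescence over baseline ratio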
RGS4 act ctr = RGS4 activator counter-screen hit in non-induced cells; AID 602283; 82% of 1,100 active; shares compounds with RGS4 pot; HEK293 M3R non-induced RGS4, Fluo4 calcium flux; after carbachol challenge at its EC90; inhibition, % at 10 µM;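 active means inhibition exceeding 3 SD of buffer-only control wells, cut at about 26% in these data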;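 further: percent drop in integrated peak-minus-baseline over baseline Fluo4 ratio after carbachol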
Of the large screens only hits and unclear results are named; the others gave an inactive call (follow-up assays come after a bar, where shown). Rows were chosen to be rich in hits. Some 4.7% of all compounds tested hit in one or more screens of this group.

CC(=O)/C(=N/Nc1ccccc1[N+](=O)[O-])N1CCCc2ccccc21	RGS4 pot -11 | RGS4 activ val 93 | RGS4 act ctr 89
Cc1sc2nc(SCC(=O)N3CCCC3)[nH]c(=O)c2c1C	none
N#C/C(=C\c1ccc[nH]1)Sc1nc2ccccc2s1	none
CN(Cc1ccc(F)cc1)C(=O)C(c1ccccc1)c1ccccc1	RGS4 pot -9.13 (no result: KCC2 mod) | RGS4 activ val 82.5 | RGS4 act ctr 83.8
COc1ccccc1C(=O)C1CCCN(C(=O)c2cccc(Cn3cccn3)c2)C1 (configuration not stated)	none (no result: KCC2 mod)
CCOC(=O)C1(CCCc2ccccc2)CCN(Cc2nccn2CC)CC1	RGS4 pot -11.4 | RGS4 activ val 92.0 | RGS4 act ctr 83.8
CCC(C)(CCNC(=O)Cc1ccccc1)c1ccccc1OC (configuration not stated)	none (no result: KCC2 mod)
CCOC(OCC)c1cn(Cc2ccc(C(=O)c3ccccc3)cc2)nn1	none (no result: KCC2 mod)
CCCOc1ccc(OCCN2CCCC(C)C2)cc1 (configuration not stated)	RGS4 pot -9.8 | RGS4 activ val 92 | RGS4 act ctr 50
CC1(C)CC(=O)C2=C(C1)OC(N)=C(C#N)C2c1ccccc1[N+](=O)[O-] (configuration not stated)	RGS4 pot -11 | RGS4 activ val inactive | RGS4 act ctr inactive
Cc1ccc(NC(=O)CNCc2ccccc2Cl)cc1S(=O)(=O)N(C)C	none (no result: KCC2 mod)
COc1ccc(C(=O)Nc2ccccc2N2CCN(C(=O)c3ccccc3)CC2)cc1Br	RGS4 pot -9.4 (no result: KCC2 mod) | RGS4 activ val 64 | RGS4 act ctr 26
COc1ccc(CN2CCN(CCc3ccccc3)C(CCO)C2)c(Cl)c1OC (configuration not stated)	none (no result: KCC2 mod)
COc1ccccc1C1c2ccc3ccccc3c2Oc2ncn(CCN(C)C)c(=N)c21 (configuration not stated)	RGS4 pot -8.3 (no result: KCC2 mod) | RGS4 activ val 86 | RGS4 act ctr 67
O=C(CC1C(=O)NCCN1Cc1cccc(C(F)(F)F)c1)NC1CCOCC1 (configuration not stated)	none (no result: KCC2 mod)
CCn1cc(C(=O)N2CCCC(N3CCN(c4ccccc4C)CC3)C2)cn1 (configuration not stated)	none (no result: KCC2 mod)
CC1CCCN(CCOc2cccc(Oc3ccccc3)c2)C1 (configuration not stated)	RGS4 pot -8.6 (no result: KCC2 mod) | RGS4 activ val 90 | RGS4 act ctr 57
O=C1NC2CCc3nc4ccccc4c(=O)n3C2=Nc2ccccc21 (configuration not stated)	RGS4 pot -9.8 | RGS4 activ val inactive | RGS4 act ctr inactive
O=C(CNC1CCCCCC1)Nc1ccc(S(=O)(=O)NC2CC2)cc1	RGS4 pot -7.72 | RGS4 activ val 64.0 | RGS4 act ctr 83.8
O=C(Nc1ccccc1N1CCN(C(=O)c2ccccc2)CC1)c1ccc(Br)o1	RGS4 pot -7.8 (no result: KCC2 mod) | RGS4 activ val 48 | RGS4 act ctr inactive
CSCCC(NC(=O)c1ccccc1)C(=O)N1CC=C(c2ccccc2)CC1 (configuration not stated)	none (no result: KCC2 mod)
NC(=O)C1CCN(C(=O)c2ccc3nc(-c4ccccc4)c(-c4ccccc4)nc3c2)CC1	none (no result: KCC2 mod)
CC(=O)Nc1ccc(NC(=O)C(NS(=O)(=O)c2cccc3nsnc23)C(C)C)cc1 (configuration not stated)	none (no result: KCC2 mod)
Cc1ccc(Cc2c(C)nc3nc(SCC(=O)NCCCN4CCCC4)nn3c2C)cc1	RGS4 pot -9.64 (no result: KCC2 mod) | RGS4 activ val 41.0 | RGS4 act ctr inactive
Cc1ccc(Sc2c(C#N)c(-c3ccccc3)nn2C)cc1	RGS4 pot -8 | RGS4 activ val 74 | RGS4 act ctr 36
COc1ccc(NC(=O)CCNS(=O)(=O)c2cccc3nonc23)c(OC)c1	none (no result: KCC2 mod)
COc1ccc(N2CC(C(=O)N[C@H](C(=O)NC(C)c3ccccc3)C(C)C)CC2=O)cc1 (some centres not stated)	none (no result: KCC2 mod)
Cc1ccc(NC(=S)NCc2ccc(Cl)cc2)c(OC(F)F)c1	none (no result: KCC2 mod)
COc1ccc(/C=N/NC(=O)c2ccccc2OCc2ccccc2)c(OC)c1	RGS4 pot -11.2 (no result: KCC2 mod) | RGS4 activ val 94.0 | RGS4 act ctr 75.8
Cc1ccc(C(=O)c2sc3c(c2N)c(=O)[nH]c(=O)n3CCc2ccccc2)cc1	none
CC(=O)c1ccc2c(c1)N(C)c1ccccc1S2	none
CCCCNC(=O)CSc1nnc(Cc2ccc(Cl)c(Cl)c2)c(=O)[nH]1	none (no result: KCC2 mod)
CN(CC(=O)Nc1cccc(F)c1)C(=O)c1cc(-c2cccs2)nn1-c1ccccc1	RGS4 pot -9.55 (no result: KCC2 mod) | RGS4 activ val 76.0 | RGS4 act ctr 42.8
CCCCCCNS(=O)(=O)c1ccc(Cl)s1	RGS4 pot -10 | RGS4 activ val 43 | RGS4 act ctr 84
COc1ccc(S(=O)(=O)N(C)C)cc1NC(=O)[C@H](Cc1ccccc1)N1C(=O)c2ccccc2C1=O	RGS4 pot -9.4 | RGS4 activ val 93 | RGS4 act ctr 58
O=C(Nc1ccc2c(c1)OCCO2)c1cccnc1	RGS4 pot -8.07 | RGS4 activ val inactive | RGS4 act ctr inactive
Cc1ccc(NC(=O)c2cc(-c3cccs3)nc3ccccc23)nc1	RGS4 pot -7.9 | RGS4 activ val 78 | RGS4 act ctr inactive
CC1=CC2=NC(=O)/C(=C\c3cc(C)n(-c4ccccc4F)c3C)C(=N)N2O1	none
O=C(CSc1ccc(Cl)cc1)Nc1cc(-c2nc3ncccc3o2)ccc1Cl	none
c1ccc(Oc2cccc(OCCCCN3CCCC3)c2)cc1	RGS4 pot -11 | RGS4 activ val 94 | RGS4 act ctr 88
C[C@@H](C(=O)O)[C@H]1C[C@]1(C)[C@H](NC(=O)OCc1ccccc1)c1ccccc1	none
COc1ccc(CNC(=O)COC(=O)c2ccc(F)c(S(=O)(=O)N3CCCCC3)c2)cc1OC	none
CC(NC(=O)CN1CCCC1)C12CC3CC(CC(C3)C1)C2 (configuration not stated)	none (no result: KCC2 mod)
COc1cccc(C(=O)N2CCCN(C)CC2)c1OC	none (no result: KCC2 mod)
Cc1cc(OCCCCCN2CCCC2)ccc1Cl	RGS4 pot -9.5 | RGS4 activ val 80 | RGS4 act ctr 27
Cc1ccccc1NC(=O)C1c2ccccc2Oc2ccccc21	none
Cc1ccc(S(=O)(=O)NCCn2nc(C)cc2C)cc1	none (no result: KCC2 mod)
COc1ccc(C2c3ccc4ccccc4c3Oc3ncn(CCCN(C)C)c(=N)c32)cc1 (configuration not stated)	RGS4 pot -8.6 (no result: KCC2 mod) | RGS4 activ val 40 | RGS4 act ctr 84
